{"source": "ChEMBL document CHEMBL5033998", "about": "“Discovery of DDO-2213 as a Potent and Orally Bioavailable Inhibitor of the WDR5-Mixed Lineage Leukemia 1 Protein-Protein Interaction for the Treatment of MLL Fusion Leukemia” (J Med Chem, 2021)", "key": {"[1]": {"test_system": "HUVEC", "experiment": "Antiproliferative activity against human HUVEC cells assessed as cell viability incubated for 72 hrs by CCK8 assay", "type": "cell-based", "outline": "(§1)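 Cells seeded at 3000–6000 per well, exposed to inhibitor at several concentrations for 72 h; viability read with CCK8 kit. MV4-11 and K562 grown in modified IMDM + 10% FBS, pen/strep; MOLM-13 in RPMI-1640 + 10% FBS; HUVEC in modified DMEM + 10% FBS; 37 °C, 5% CO2. IC50 as mean ± SD of three independent experiments.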"}, "[2]": {"experiment": "Permeability of compound at pH 7.4 incubated for 4 hrs by PAMPA assay", "type": "ADME", "conditions": "read-out: permeability", "outline": "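Double-sink PAMPA: compound diluted in pH 7.4 donor buffer, permeation through artificial membrane to acceptor over 4 h at 25 °C; donor and acceptor read by UV; mean ± SD of three independent experiments.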"}, "[3]": {"experiment": "Metabolic stability in human liver microsomes assessed as half life at 1 uM in presence of NADPH by LC-MS/MS analysis", "type": "ADME, Microsome", "outline": "(§2)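 Compound at 1 μM preincubated 5 min at 37 °C with human or rat liver microsomes (0.7 mg/mL) in 100 mM PBS pH 7.4; reaction started with 1 mM NADPH.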"}, "[4]": {"molecular_target": "T1, Histone-lysine N-methyltransferase 2A (Homo sapiens, UniProt Q03164)", "T1 sequence (Q03164 1-2718 limits assumed)": "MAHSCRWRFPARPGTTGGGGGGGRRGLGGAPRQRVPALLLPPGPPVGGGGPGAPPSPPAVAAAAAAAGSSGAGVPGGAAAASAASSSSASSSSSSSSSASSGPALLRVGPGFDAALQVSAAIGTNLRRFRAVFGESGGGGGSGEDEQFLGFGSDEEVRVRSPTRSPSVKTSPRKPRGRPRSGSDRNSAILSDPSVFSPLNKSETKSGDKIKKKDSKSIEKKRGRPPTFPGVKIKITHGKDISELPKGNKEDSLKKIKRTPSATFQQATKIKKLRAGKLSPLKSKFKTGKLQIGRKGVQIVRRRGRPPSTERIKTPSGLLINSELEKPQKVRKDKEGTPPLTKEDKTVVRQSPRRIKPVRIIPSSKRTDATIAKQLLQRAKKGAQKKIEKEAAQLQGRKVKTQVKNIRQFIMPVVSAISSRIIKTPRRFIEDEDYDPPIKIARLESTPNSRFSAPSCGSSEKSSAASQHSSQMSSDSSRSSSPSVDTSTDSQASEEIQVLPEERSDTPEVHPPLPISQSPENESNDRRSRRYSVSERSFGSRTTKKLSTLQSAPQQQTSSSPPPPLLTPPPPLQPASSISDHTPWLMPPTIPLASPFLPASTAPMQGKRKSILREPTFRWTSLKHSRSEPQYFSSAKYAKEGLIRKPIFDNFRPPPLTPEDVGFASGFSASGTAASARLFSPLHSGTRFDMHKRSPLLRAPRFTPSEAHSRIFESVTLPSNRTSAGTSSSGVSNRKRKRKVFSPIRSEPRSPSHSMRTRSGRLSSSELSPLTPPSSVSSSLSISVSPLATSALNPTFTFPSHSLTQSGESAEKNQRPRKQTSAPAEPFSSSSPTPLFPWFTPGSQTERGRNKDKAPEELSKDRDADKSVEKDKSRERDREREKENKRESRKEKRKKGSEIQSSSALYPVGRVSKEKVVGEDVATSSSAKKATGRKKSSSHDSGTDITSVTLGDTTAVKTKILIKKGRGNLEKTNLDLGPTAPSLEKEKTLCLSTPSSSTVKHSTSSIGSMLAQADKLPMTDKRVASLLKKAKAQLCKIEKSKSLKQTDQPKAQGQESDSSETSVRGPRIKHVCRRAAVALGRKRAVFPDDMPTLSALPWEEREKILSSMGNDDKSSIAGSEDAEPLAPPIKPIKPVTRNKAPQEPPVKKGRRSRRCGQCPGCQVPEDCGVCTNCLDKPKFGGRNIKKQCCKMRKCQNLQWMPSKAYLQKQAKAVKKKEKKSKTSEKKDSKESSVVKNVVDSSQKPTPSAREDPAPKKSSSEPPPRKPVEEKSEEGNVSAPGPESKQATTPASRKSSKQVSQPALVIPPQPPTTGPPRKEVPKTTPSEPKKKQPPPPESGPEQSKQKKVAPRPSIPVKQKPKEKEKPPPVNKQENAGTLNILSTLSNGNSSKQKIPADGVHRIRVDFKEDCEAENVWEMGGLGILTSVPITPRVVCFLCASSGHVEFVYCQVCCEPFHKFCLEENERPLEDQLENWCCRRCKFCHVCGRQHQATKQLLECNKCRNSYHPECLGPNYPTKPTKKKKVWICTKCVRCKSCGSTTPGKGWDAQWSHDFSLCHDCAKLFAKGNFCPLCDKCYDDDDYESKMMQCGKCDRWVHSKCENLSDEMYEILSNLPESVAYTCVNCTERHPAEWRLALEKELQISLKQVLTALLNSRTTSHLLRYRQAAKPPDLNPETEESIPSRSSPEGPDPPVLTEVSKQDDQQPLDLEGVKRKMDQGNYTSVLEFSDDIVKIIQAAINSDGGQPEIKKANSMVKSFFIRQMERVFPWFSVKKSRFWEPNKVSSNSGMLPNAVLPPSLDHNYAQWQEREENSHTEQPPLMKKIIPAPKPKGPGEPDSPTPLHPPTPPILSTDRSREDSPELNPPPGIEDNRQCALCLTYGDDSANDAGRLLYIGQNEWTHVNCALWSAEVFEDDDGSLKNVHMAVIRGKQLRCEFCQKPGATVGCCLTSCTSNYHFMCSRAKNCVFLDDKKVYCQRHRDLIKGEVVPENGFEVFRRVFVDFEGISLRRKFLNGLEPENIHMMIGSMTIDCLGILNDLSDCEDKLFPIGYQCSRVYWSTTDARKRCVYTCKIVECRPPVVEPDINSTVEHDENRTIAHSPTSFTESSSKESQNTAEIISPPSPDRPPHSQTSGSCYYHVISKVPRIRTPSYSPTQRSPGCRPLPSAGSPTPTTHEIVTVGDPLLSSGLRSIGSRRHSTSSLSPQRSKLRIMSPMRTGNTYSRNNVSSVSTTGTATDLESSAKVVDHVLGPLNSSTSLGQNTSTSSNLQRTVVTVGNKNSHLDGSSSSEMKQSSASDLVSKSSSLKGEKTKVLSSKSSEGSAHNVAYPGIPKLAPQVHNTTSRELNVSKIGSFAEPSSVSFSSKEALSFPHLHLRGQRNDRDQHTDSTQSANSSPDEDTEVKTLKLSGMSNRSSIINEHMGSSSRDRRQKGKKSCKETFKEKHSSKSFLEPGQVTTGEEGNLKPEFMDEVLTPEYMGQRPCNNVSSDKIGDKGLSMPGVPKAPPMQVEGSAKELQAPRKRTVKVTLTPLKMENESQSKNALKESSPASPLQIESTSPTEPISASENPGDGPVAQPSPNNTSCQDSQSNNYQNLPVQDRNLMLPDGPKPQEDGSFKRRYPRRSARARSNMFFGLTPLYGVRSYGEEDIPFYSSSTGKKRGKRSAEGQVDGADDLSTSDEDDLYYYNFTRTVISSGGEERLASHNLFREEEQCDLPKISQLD", "T1 sequence (Q03164 2719-3969 limits assumed)": "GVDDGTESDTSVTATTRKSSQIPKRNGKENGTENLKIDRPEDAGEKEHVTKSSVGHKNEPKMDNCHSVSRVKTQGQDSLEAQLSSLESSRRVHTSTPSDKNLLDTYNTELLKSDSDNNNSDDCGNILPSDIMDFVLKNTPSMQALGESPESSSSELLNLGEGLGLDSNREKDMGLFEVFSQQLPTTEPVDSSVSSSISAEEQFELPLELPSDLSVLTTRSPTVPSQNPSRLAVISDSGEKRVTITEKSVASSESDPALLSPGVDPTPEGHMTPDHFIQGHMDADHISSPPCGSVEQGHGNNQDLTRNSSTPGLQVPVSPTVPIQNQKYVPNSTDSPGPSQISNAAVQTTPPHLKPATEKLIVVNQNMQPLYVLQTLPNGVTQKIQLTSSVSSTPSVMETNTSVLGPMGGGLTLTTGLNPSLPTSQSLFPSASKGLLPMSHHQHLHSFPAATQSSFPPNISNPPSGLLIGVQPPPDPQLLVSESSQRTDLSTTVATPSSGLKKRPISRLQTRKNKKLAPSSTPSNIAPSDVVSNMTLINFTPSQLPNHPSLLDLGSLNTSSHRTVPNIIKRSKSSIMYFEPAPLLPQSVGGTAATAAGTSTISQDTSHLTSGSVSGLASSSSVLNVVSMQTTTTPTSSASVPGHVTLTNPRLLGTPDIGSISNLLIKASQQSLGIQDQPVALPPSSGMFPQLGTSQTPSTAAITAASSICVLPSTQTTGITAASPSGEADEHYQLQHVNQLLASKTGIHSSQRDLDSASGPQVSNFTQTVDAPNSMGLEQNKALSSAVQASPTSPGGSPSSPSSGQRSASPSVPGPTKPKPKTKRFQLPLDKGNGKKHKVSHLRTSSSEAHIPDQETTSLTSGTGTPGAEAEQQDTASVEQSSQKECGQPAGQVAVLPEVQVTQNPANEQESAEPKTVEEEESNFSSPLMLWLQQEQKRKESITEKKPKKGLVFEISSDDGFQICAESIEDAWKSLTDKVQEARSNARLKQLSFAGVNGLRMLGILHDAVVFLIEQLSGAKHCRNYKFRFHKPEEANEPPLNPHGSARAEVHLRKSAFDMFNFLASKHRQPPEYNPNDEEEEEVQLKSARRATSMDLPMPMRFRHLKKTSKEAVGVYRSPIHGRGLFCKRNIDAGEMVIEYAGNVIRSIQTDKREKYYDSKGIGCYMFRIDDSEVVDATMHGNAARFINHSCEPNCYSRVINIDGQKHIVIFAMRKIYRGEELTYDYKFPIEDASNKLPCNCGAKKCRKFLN", "experiment": "Inhibition of MLL1 (unknown origin) in human MV4-11 cells assessed as decrease in H3Kme2 level at 1 to 10 uM measured after 7 days by Western blot analysis", "type": "cell-based", "outline": "(§3)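 MV4-11 cells exposed to 1, 2.5, 5 and 10 μM; H3K4me1/me2/me3 assessed by Western blot with histone H3 as loading control. Blots blocked in 1% BSA 1 h, primary antibody overnight at 4 °C, DyLight 800 secondary 1 h at 37 °C, infrared imaging.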"}, "[5]": {"molecular_target": "Histone-lysine N-methyltransferase, H3 lysine-79 specific (Homo sapiens, UniProt Q8TEK3)", "experiment": "Inhibition of DOT1L (unknown origin) assessed as effect on H3K79 methylation incubated for 30 mins by Alphascreen assay", "outline": "(§4)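 AlphaScreen: enzyme, SAM and compound mixed in 10 mM PBS for 30 min at room temperature; acceptor beads and substrate antibody added, 30 min at room temperature, then streptavidin donor beads; read on AlphaScreen reader.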"}, "[6]": {"molecular_target": "T2, N-lysine methyltransferase KMT5A (Homo sapiens, UniProt Q9NQR1)", "T2 sequence (Q9NQR1 whole entry)": "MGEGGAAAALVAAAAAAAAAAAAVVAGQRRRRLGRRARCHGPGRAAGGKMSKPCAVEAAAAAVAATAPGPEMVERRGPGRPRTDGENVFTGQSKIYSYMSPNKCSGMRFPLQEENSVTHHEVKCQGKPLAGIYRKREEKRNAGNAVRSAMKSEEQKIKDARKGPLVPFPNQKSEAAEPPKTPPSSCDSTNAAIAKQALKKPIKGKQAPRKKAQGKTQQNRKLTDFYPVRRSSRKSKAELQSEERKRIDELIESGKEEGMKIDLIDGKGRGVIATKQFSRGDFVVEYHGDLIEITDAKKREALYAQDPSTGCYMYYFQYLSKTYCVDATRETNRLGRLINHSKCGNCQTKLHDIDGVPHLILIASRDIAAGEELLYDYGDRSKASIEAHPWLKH", "experiment": "Inhibition of SET8 (unknown origin) assessed as effect on H4K20 methylation incubated for 30 mins by Alphascreen assay", "outline": "as §4"}, "[7]": {"experiment": "Metabolic stability in human liver microsomes assessed as clearance at 1 uM in presence of NADPH by LC-MS/MS analysis", "type": "ADME, Microsome", "outline": "as §2"}, "[8]": {"experiment": "Toxicity in Balb/c nude mouse xenografted with human MV4-11 cells assessed as body weight loss at 40 to 120 mg/kg, po administered daily for 21 days relative to control", "type": "organism-based", "conditions": "in vivo, 504 h", "outline": "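Nude BALB/c females bearing MV4-11 xenografts, dosed orally each day for 21 days at 40, 80 or 120 mg/kg, saline vehicle controls (6 mice/group); body weight recorded every other day.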"}, "[9]": {"molecular_target": "T1, Histone-lysine N-methyltransferase 2A", "experiment": "Inhibition of MLL1 (unknown origin) in human MV4-11 cells assessed as decrease in H3Kme3 level at 1 to 10 uM measured after 7 days by Western blot analysis", "type": "cell-based", "outline": "as §3"}, "[10]": {"test_system": "MV4-11", "experiment": "Antitumor activity against human MV4-11 cells xenografted in Balb/c nude mouse assessed as tumor growth inhibition at 80 mg/kg, po administered daily for 21 days relative to control", "type": "functional", "conditions": "MV4-11, po, 504 h, time 21 day, read-out: TGI", "outline": "(§5)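 Female BALB/c nude mice (6–8 weeks) given ~5 × 10^6 MV4-11 cells in 0.2 mL PBS into the flank; at 100–150 mm3 randomized (6/group) to vehicle (0.9% saline) or 40, 80, 120 mg/kg oral (hydrochloride salt) daily for 21 days. Volume = length × width²/2 every other day; GI% = [1 − (TVt − TV0)/(CVt − CV0)] × 100%.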"}, "[11]": {"test_system": "MV4-11", "experiment": "Antitumor activity against human MV4-11 cells xenografted in Balb/c nude mouse assessed as tumor growth inhibition at 40 mg/kg, po administered daily for 21 days relative to control", "type": "functional", "conditions": "MV4-11, po, 504 h, time 21 day, read-out: TGI", "outline": "as §5"}, "[12]": {"experiment": "Apparent volume of distribution in Sprague-Dawley rat at 10 mg/kg, po measured upto 24 hrs by LC-MS/MS analysis", "type": "ADME, organism-based", "conditions": "in vivo, read-out: Vz/F", "outline": "(§6)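 Male SD rats, 6–8 weeks, 220 ± 30 g; single oral dose 10 mg/kg (n = 3). Plasma sampled at 0, 0.25, 0.5, 1, 2, 4, 6, 8 and 24 h, stored at −80 °C, quantified by LC-MS/MS; parameters reported as mean ± SEM.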"}, "[13]": {"test_system": "MV4-11", "experiment": "Antitumor activity against human MV4-11 cells xenografted in Balb/c nude mouse assessed as tumor growth inhibition at 120 mg/kg, po administered daily for 21 days relative to control", "type": "functional", "conditions": "MV4-11, po, 504 h, time 21 day, read-out: TGI", "outline": "as §5"}, "[14]": {"experiment": "AUC (0 to t) in Sprague-Dawley rat at 2 mg/kg, iv measured upto 24 hrs by LC-MS/MS analysis", "type": "ADME, organism-based", "design": "route intravenous, dose 2 mg/kg, time <=24", "conditions": "in vivo"}, "[15]": {"experiment": "Apparent clearance in Sprague-Dawley rat at 10 mg/kg, po measured upto 24 hrs by LC-MS/MS analysis", "type": "ADME, organism-based", "conditions": "in vivo", "outline": "as §6"}, "[16]": {"test_system": "MV4-11", "experiment": "Antitumor activity against human MV4-11 cells xenografted in Balb/c nude mouse assessed as tumor weight inhibition at 120 mg/kg, po administered daily for 21 days relative to control", "type": "functional", "conditions": "MV4-11, po, 504 h", "outline": "(§7)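 MV4-11 flank xenografts (~5 × 10^6 cells) in female BALB/c nude mice, 6 per group; daily oral dosing (40, 80, 120 mg/kg) or saline vehicle for 21 days, then tumors excised and weighed.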"}, "[17]": {"experiment": "AUC (0 to infinity) in Sprague-Dawley rat at 2 mg/kg, iv measured upto 24 hrs by LC-MS/MS analysis", "type": "ADME, organism-based", "design": "route intravenous, dose 2 mg/kg, time <=24", "conditions": "in vivo"}, "[18]": {"experiment": "Metabolic stability in rat liver microsomes assessed as clearance at 1 uM in presence of NADPH by LC-MS/MS analysis", "type": "ADME, Microsome", "outline": "as §2"}, "[19]": {"test_system": "MV4-11", "experiment": "Antitumor activity against human MV4-11 cells xenografted in Balb/c nude mouse assessed as tumor weight inhibition at 80 mg/kg, po administered daily for 21 days relative to control", "type": "functional", "conditions": "MV4-11, po, 504 h", "outline": "as §7"}, "[20]": {"test_system": "MV4-11", "experiment": "Antiproliferative activity against human MV4-11 cells assessed as cell viability incubated for 72 hrs by CCK8 assay", "type": "functional, cell-based", "conditions": "MV4-11, 72 h", "outline": "as §1"}}, "note": "Calls of active or inactive are those of the source. The calls are words filed in the database; no cut-off is given here."}
{"compound": "CN1CCN(c2cc(F)c(-c3ccc(C(=O)N(C)C)cc3)cc2Nc2ncnc(Cl)c2N)CC1", "values": [{"measurement": "IC50", "setting": "[1]", "result": "> 100", "unit": "µM"}, {"measurement": "Papp at 4 h", "setting": "[2]", "result": 20.2, "unit": "×10⁻⁶ cm/s"}, {"measurement": "half-life at 1 µM", "setting": "[3]", "result": 1.17, "unit": "h"}, {"measurement": "inhibition", "setting": "[4]", "result": "Active"}, {"measurement": "IC50", "setting": "[5]", "result": "> 100", "unit": "µM"}, {"measurement": "IC50", "setting": "[6]", "result": "> 100", "unit": "µM"}, {"measurement": "CLH", "setting": "[7]", "result": 14.1, "unit": "µL/min/mg"}, {"measurement": "Activity", "setting": "[8]", "result": "Non-Toxic"}, {"measurement": "inhibition", "setting": "[9]", "result": "Active"}, {"measurement": "inhibition in vivo at 80 mg/kg", "setting": "[10]", "result": 53.6, "unit": "%"}, {"measurement": "inhibition in vivo at 40 mg/kg", "setting": "[11]", "result": 39.4, "unit": "%"}, {"measurement": "Vd/F", "setting": "[12]", "result": 37.1, "unit": "L/kg"}, {"measurement": "inhibition in vivo at 120 mg/kg", "setting": "[13]", "result": 54.5, "unit": "%"}, {"measurement": "AUC(0-t) at 24 h", "setting": "[14]", "result": 411, "unit": "ng·h/mL"}, {"measurement": "CL/F", "setting": "[15]", "result": 97.2, "unit": "mL/min/kg"}, {"measurement": "inhibition in vivo at 120 mg/kg", "setting": "[16]", "result": 56.8, "unit": "%"}, {"measurement": "AUC(0-inf)", "setting": "[17]", "result": 424, "unit": "ng·h/mL"}, {"measurement": "CLH", "setting": "[18]", "result": 15, "unit": "µL/min/mg"}, {"measurement": "inhibition in vivo at 80 mg/kg", "setting": "[19]", "result": 51.6, "unit": "%"}, {"measurement": "IC50", "setting": "[20]", "result": 12.6, "unit": "µM"}]}
